Data from ChEMBL document CHEMBL4513216, “Probing the Open Global Health Chemical Diversity Library for Multistage-Active Starting Points for Next-Generation Antimalarials” (ACS Infect Dis, 2020).

assay: Toxicity liver stage against HepG2, at 10uM; type: cell-based; set-up: test concentration 10 uM, cell line HepG2-A16-CD81EGFP; details: human, HepG2-A16-CD81EGFP cells; read-out: INHIBITION
Method in brief: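 Uninfected HepG2-A16-CD81EGFP cells, 3 × 10^3 per well, 1536-well, plated on prespotted compound at 10 μM final, parasite-free screening media added to match infected plates; puromycin 10 μM positive, DMSO 0.5% negative; run in parallel with 48 h PbLuc assay at 37 °C, 5% CO2; viability by CellTiter-Glo luminescence, normalized to controls.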

Row | SMILES | cytotoxicity at 10 µM [%]
1 | CCn1ncnc1C1CC(=O)NCc2nc(N3CCOCC3)sc21 (configuration not stated) | 3.94
2 | O=C(NCC1(Sc2ccccc2)CC1)c1cc[nH]n1 | -5.96
3 | COc1ccc(Oc2ncccc2NC(=O)N2CC[C@H](O)C2)cc1 | 1.7
4 | COc1cc(NC(=O)NCc2nccn2C)ccc1Br | -9.11
5 | CC(CC(=O)NCCS(N)(=O)=O)C1CCCCC1 (configuration not stated) | -9.52
6 | O=C(COCc1ccccc1)N1CCCC(OCc2cccnc2)C1 (configuration not stated) | -2.65
7 | Cc1nc2c(c(N3CCC(CN4CCCC4=O)CC3)n1)CCNCC2 | 8.64
8 | CCn1cnc(NC(=O)N2CCC(c3ccc(Cl)cc3)C2)n1 (configuration not stated) | 0.0451
9 | COc1ccccc1S(=O)(=O)Nc1cnc(O)cc1C | -13.2
10 | CO[C@@H]1CC[C@H]2[C@H]1OCCN2S(=O)(=O)c1cn(C)cn1 | 5.32
11 | N#Cc1ncn(CCC(=O)Nc2ccc(F)c(F)c2)n1 | -147
12 | Cc1nc(NCc2nonc2C)cc(C(C)Cn2nc(C)c(C)c2C)n1 (configuration not stated) | 7.03
13 | CN(C)Cc1ccc(C(=O)N2CCCC(COc3ccc(F)cc3)C2)o1 (configuration not stated) | -12.9
14 | Cc1nn(CC(=O)Nc2cccc(F)c2)c(N)c1C#N | 17.9
15 | Cc1cc(C)n(CC2CCCCN2CC(=O)Nc2cccnc2)n1 (configuration not stated) | 6.46
16 | O=C(NCC(F)(F)C(F)F)c1cccnc1 | 15.4
17 | COc1c(C2CCCN2Cc2nnc(C3CC3)n2C)c(C)nn1C (configuration not stated) | 7.06
18 | Cc1noc(C)c1CN(C)C(=O)C1CCCCN1CC(C)C (configuration not stated) | 2.64
19 | O=C(c1cc[nH]n1)N1CC[C@@H]2CN(Cc3ccncc3)S(=O)(=O)[C@@H]2CC1 | 10.5
20 | Cn1nc(COc2cncnc2)c2c1CCN(Cc1ccco1)C2 | 9.64
21 | O=C(NCCCC(=O)N1Cc2ccccc2C1)NCc1nccs1 | -1.37

Row | SMILES | cytotoxicity at 10 µM [%]
22 | Cc1cc(NC(=O)CCn2nc(C)c3ccccc32)n(C)n1 | 3.4
23 | Cc1cc(C)cc(OCC(=O)N2CCCN(CC(N)=O)CC2)c1 | 0.821
24 | CCc1nc(CC(=O)NC(C#N)CC(C)C)cs1 (configuration not stated) | 9.17
25 | CN(Cc1nnc(-c2ccco2)o1)Cc1nc2c(s1)CCCC2 | 1.13
26 | COc1ccc(-c2nnc(CN3CCCC3Cn3cncn3)o2)cc1 (configuration not stated) | 3.02
27 | Cc1ccc(C2(CN3CCN(Cc4cncn4C)CC3)CC2)cc1 | -13.1
28 | CCn1cc(CN2CCN(Cc3cc(C)cc(C)c3)C(=O)C2)cc1C#N | 1.72
29 | Cc1cc(N2CCC3(CCCN(C4CCOCC4)C3=O)C2)ccn1 (configuration not stated) | -134
30 | COCC1CC2(CCN(C(=O)c3oc4ccccc4c3C)CC2)CO1 (configuration not stated) | -141
31 | C=C(C)COc1ccccc1CNCCc1c[nH]cn1 | -2.21
32 | Cc1ccc(CNC(=O)N2CCCCC2CCNS(C)(=O)=O)cc1 (configuration not stated) | -0.524
33 | CN(CCCOc1ccccc1)C(=O)CN1CCc2cncnc2C1 | -2.06
34 | O=C(Cc1ccc(F)cc1)NCCNc1cc(N2CCCC2)ncn1 | -8.37
35 | CCc1nc(Cn2c(=O)n(CC)c3ccccc32)no1 | -43.9
36 | COc1c(CNC2CCc3cc(F)ccc32)c(C)nn1C (configuration not stated) | -8.11
37 | COc1cc2cc(C(=O)O)n(C)c2c(OC)c1OC | 12.8
38 | CN(C)c1ccc(CCCNC(=O)Nc2ccc(C#N)cc2)cc1 | -1.14
39 | CCc1ccc(C(=O)N2CCN(CC(O)CC)CC2)o1 (configuration not stated) | -17.6
40 | O=C(NCCOCCO)c1cccnc1Oc1ccc(Cl)cc1 | 1.38
41 | c1ccc(N2CCCC2)c(NCc2ccncc2)c1 | -0.289
42 | CC(=O)N[C@@H]1CN(S(=O)(=O)c2ccc(Cl)cc2)C[C@H]1O | 7.03

Row | SMILES | cytotoxicity at 10 µM [%]
43 | O=C(c1ccon1)N1CCN(c2ccncc2Cl)CC1 | 2.22
44 | Clc1ccc(NCc2nnc(C3CC3)o2)cc1Cl | -12.4
45 | CCn1cc(NC(=O)NCC(C)(C)N2CCc3ccccc3C2)cn1 | -5.16
46 | CO[C@H]1COCCN(Cc2c[nH]c3ccccc23)C1 | 4.65
47 | O=C(Cc1cccs1)N1CCC2(CC1)COCCN2CC1CC1 | 4.98
48 | CCOc1cccc(C(=O)N2CCC3(CC2)[C@H](O)C[C@@H]3OC)c1 | 2.01
49 | COc1cn(-c2ccccc2)nc1C(=O)NCCCN1CCCC(C)C1 (configuration not stated) | -11.1
50 | O=C1NCC2=Nc3ccccc3NC(c3ccccc3)C12 (configuration not stated) | 1.14
51 | Cc1ccc(C(=O)NCC(O)CN2CCCC2=O)cc1Cl (configuration not stated) | -8.69
52 | COCCc1noc(CN2CCCC2c2noc(C(C)C)n2)n1 (configuration not stated) | -11.5
53 | O=S(=O)(CCCn1cncn1)Cc1ccc(F)cc1Cl | 7.49
54 | O=S(=O)(c1cccs1)N1CCCC2(COCCN(c3cccnc3)C2)C1 (configuration not stated) | -78.5
55 | CCN1CCC(CC(=O)N2CCn3cccc3C2c2cccnc2)CC1 (configuration not stated) | -8.87
56 | Cc1cc2cccc(C(=O)N3CC[C@](C)(O)[C@H](C)C3)c2o1 | 4
57 | Cc1cccc(C(Nc2nccc(C)n2)C2CC2)n1 (configuration not stated) | -2.67
58 | Cc1cccc(NC(=O)Cn2ncc(SCC(N)=O)c(Cl)c2=O)c1C | -15.7
59 | CCN(CC)S(=O)(=O)N1CCCC1c1nnc2n1CCCCC2 (configuration not stated) | -6.83
60 | Cc1nc(CCCNC(=O)[C@H]2CNC[C@@H](C(=O)N3CCCC3)C2)sc1C | -132
61 | N#Cc1ccc(NCCc2n[nH]c(=O)[nH]2)cc1Cl | 26.5
62 | Cc1cc(C)nc(N2CCC(c3cccc(CCC(=O)O)n3)CC2)n1 | 0.343
63 | Cc1ccc(C(=O)N2CCc3c(CNc4ncccn4)cncc3C2)o1 | 9.21

Row | SMILES | cytotoxicity at 10 µM [%]
64 | CC(C)N1CCCC(C(=O)N2CCc3c(nc(CC4CC4)[nH]c3=O)C2)C1 (configuration not stated) | -7.41
65 | COc1ccccc1NC(=O)c1ccc(C)n1C | 1.42
66 | Cn1ccc(C(=O)NC2CCC23CCN(CC2CCOCC2)CC3)c1 (configuration not stated) | -149
67 | COc1ccccc1CN1CCc2c(nc(-c3ccccn3)[nH]c2=O)C1 | -19.7
68 | Cc1ccccc1-n1ncc2c(=O)n(CCN3CCCCC3)cnc21 | -8.47
69 | CC(C)C(=O)N1CC[C@H]2N(C)CC[C@@]2(C(=O)N2CCCC2)CC1 | 5.5
70 | CC(C)(C)c1cc(NC(=O)CNC2CCc3ncnn3C2)on1 (configuration not stated) | 9.03
71 | Clc1cc(CN2CCCC2Cn2cncn2)c2ncccc2c1 (configuration not stated) | 1.28
72 | COc1ccc(F)cc1CN1CCCC(c2cc(C(N)=O)[nH]n2)C1 (configuration not stated) | 0.313
73 | CN(Cc1ccco1)[C@@H]1CN(CC2CCOCC2)[C@@H]2CCCO[C@H]12 | -76.4
74 | Cc1cccc(N2CCN(CCC(=O)NCc3cnc(C)cn3)CC2)c1 | -1.48
75 | COc1ncccc1CN1CC[C@@]2(O)CCN(C(=O)C3CCC3)C[C@H]2C1 | 9.31
76 | O=C(O)c1cc(-c2ccncc2)cc(S(=O)(=O)NCc2ccccn2)c1 | -51.9
77 | O=S(=O)(c1cn[nH]c1)N1CCCC(O)(CN2CCOCC2)CC1 (configuration not stated) | 6.61
78 | CCc1cnc(C)nc1N1CCS(=O)(=O)CC1 | -43.3
79 | COc1ncccc1NC(=O)N1CCC(CNC(C)=O)CC1 | 3.61
80 | COc1nc2cc(C)ccc2cc1CN(C)Cc1cc(C)[nH]n1 | 4.3
81 | Cc1cc(C(F)(F)F)nc(CNc2nc(C)nc3c2cnn3C)n1 | -2.24
82 | CS(=O)(=O)N1CC[C@]2(O)CCN(CCCC(=O)c3ccccc3)C[C@@H]2C1 | -8.86
